Reference: ChEMBL document CHEMBL1799951, “FimH antagonists for the oral treatment of urinary tract infections: from design and synthesis to in vitro and in vivo evaluation” (J Med Chem, 2010)
Activity calls are given as the source filed them. The rule behind the calls is not given here.

Tests used:
[1] = molecular target: Mannose-binding protein C (Homo sapiens) (UniProt P11226); assay: Binding affinity to MBP at 1 mM
Outline: (§1)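 FimH-CRD (10 μg/mL), DC-SIGN-CRD-Fc (2.5 μg/mL) or MBP (10 μg/mL) coated overnight at 4 °C in 20 mM HEPES pH 7.4, 150 mM NaCl, 10 mM CaCl2. Competition against streptavidin-peroxidase TM-PAA polymer as in the FimH ELISA, test compounds at 1 mM. D-mannose at 50 mM as positive control.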

[2] = molecular target: T1, CD209 antigen (Homo sapiens) (UniProt Q9NNX6); assay: Binding affinity to Fc-IgG-tagged DC-SIGN carbohydrate recognizing domain at 1 mM; outline: as §1
T1 sequence (whole entry): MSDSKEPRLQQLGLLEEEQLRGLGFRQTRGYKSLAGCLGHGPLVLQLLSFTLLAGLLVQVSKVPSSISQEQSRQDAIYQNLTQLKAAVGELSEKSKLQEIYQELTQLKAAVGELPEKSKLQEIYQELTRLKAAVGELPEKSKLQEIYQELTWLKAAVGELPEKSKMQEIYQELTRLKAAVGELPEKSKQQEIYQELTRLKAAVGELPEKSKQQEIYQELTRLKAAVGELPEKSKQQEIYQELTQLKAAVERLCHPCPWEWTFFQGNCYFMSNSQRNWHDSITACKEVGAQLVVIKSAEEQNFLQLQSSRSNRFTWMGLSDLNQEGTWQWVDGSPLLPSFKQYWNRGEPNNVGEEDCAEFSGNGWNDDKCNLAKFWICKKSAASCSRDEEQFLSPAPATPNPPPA

[3] = Dissociation constant, pKa of the compound by NMR spectrometric analysis; assay type: physicochemical
[4] = Lipophilicity, log D at pH 7.4 by miniatured shake flask method; assay type: physicochemical; conditions: buffer
Outline: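 Octanol-saturated 0.1 M phosphate pH 7.4 containing analyte at 1 μM, overlaid with octanol at two volume ratios, three wells each. Shaken 2 h at 25 °C, then centrifuged; aqueous phase measured by LC-MS. log D computed from depletion. Accepted when the ratio means agree within 0.1.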

[5] = Permeability coefficient, log Pe of the compound by PAMPA method; assay type: ADME
Outline: (§2)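 PAMPA with GIT-0 lipid, donor analyte 50 μM at pH 5.0, 6.2 and 7.4 in quadruplicate, 16 h undisturbed incubation. Donor and acceptor quantified by UV and LC-MS.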

[6] = Permeability of the compound assessed as membrane retention by PAMPA method; assay type: ADME; outline: as §2
[7] = Thermodynamic solubility of the compound at pH 6.5 after 24 hrs by LC-MS analysis; assay type: physicochemical; conditions: buffer, read-out: Therm_solubility
Outline: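 1 mg solid in 250 μL 50 mM phosphate pH 6.5, sonicated 15 min, shaken 2 h at 25 °C, left 24 h. pH measured, then filtered and diluted; concentration determined by LC-MS.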

[8] = Stability of the compound in simulated gastrointestinal fluid assessed as compound remaining after 2 hrs by LC-MS analysis; assay type: physicochemical; conditions: read-out: Stability
[9] = Stability of the compound in simulated intestinal fluid assessed as compound remaining after 2 hrs by LC-MS analysis; assay type: physicochemical; conditions: read-out: Stability
Outline: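 Simulated intestinal fluid (phosphate, NaOH, pancreatin, pH 6) at 37 °C, compound at 10 μM, 500 rpm. Samples at 0-120 min MeCN-quenched; LC-MS as % remaining versus initial.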

[10] = Cmax in plasma of urinary tract infection C3H/HeN mouse model at 50 mg/kg, iv administered as single dose measured after 6 hrs by LC-MS analysis; assay type: ADME, organism-based; set-up: dose 50 mg/kg, route intravenous
Outline: (§3)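 Female C3H/HeN mice (19-25 g) dosed once iv at 50 mg/kg in 100 μL PBS via tail vein. Blood and urine (10 μL) sampled at 6 min, 30 min, 1, 2, 4, 6, 8 and 24 h. Proteins precipitated with methanol, centrifuged, and supernatant quantified by LC-MS.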

[11] = Cmax in urine of urinary tract infection C3H/HeN mouse model at 50 mg/kg, iv administered as single dose measured after 6 hrs by LC-MS analysis; assay type: ADME, organism-based; set-up: dose 50 mg/kg, route intravenous; outline: as §3
[12] = AUC (0 to 24 hrs) in plasma of urinary tract infection C3H/HeN mouse model at 50 mg/kg, iv administered as single dose measured after 6 hrs by LC-MS analysis; assay type: ADME, organism-based; set-up: time < 24 hr, dose 50 mg/kg, route intravenous; outline: as §3
[13] = AUC (0 to 24 hrs) in urine of urinary tract infection C3H/HeN mouse model at 50 mg/kg, iv administered as single dose measured after 6 hrs by LC-MS analysis; assay type: ADME, organism-based; set-up: time < 24 hr, dose 50 mg/kg, route intravenous; outline: as §3
[14] = AUC (0 to 24 hrs) in urine of urinary tract infection C3H/HeN mouse model at 50 mg/kg, po administered as single dose measured after 6 hrs by LC-MS analysis; assay type: ADME, organism-based; set-up: time < 24 hr, dose 50 mg/kg, route oral
Outline: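 Female C3H/HeN mice (19-25 g) gavaged once at 50 mg/kg. Compound dissolved in DMSO and diluted in 1% Tween-80/PBS as a suspension, or given in 200 μL PBS. Blood and urine sampled at 6 min to 24 h, methanol-precipitated, and analysed by LC-MS. For the prodrug, both parent and carboxylate metabolite were measured.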

Escherichia coli [15] = assay: Antibacterial activity against Escherichia coli […] infected in urinary tract infection C3H/HeN mouse model assessed as log reduction in bacterial CFU in urine of mouse at 50 mg/kg, po administered as single dose 1 hr before infection and measured after 3 hrs post infection; assay type: functional; conditions: route intravenous, in the assay text read “iv administered” for “po administered”
Escherichia coli [16] = assay: Antibacterial activity against Escherichia coli […] infected in urinary tract infection C3H/HeN mouse model assessed as log reduction in bacterial CFU in bladder of mouse at 50 mg/kg, po administered as single dose 1 hr before infection and measured after 3 hrs post infection; assay type: functional; conditions: route intravenous, in the assay text read “iv administered” for “po administered”
Escherichia coli [17] = assay: Antibacterial activity against Escherichia coli […] infected in urinary tract infection C3H/HeN mouse model assessed as log reduction in bacterial count in kidney of mouse at 50 mg/kg, iv administered as single dose 1 hr before infection and measured after 3 hrs post infection; assay type: functional, organism-based; set-up: dose 50 mg/kg
Outline: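 Female C3H/HeN mice given antagonist iv (100 μL PBS, tail vein) or po as suspension, then infected. Infection: isoflurane anaesthesia, bladder emptied, 50 μL UTI89 at about 10^9-10^10 CFU/mL via transurethral catheter. Six mice per group, killed 3 h post-inoculation. Kidneys plated on EMB agar. Reduction taken against the 3 h untreated control mean; Mann-Whitney test.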

Liver = assay: Metabolic stability of the compound in mouse liver microsomes assessed as Cyp 450-mediated degradation at 2 uM after 30 mins by LC-MS analysis in presence of NADPH; conditions: 0.5 h
Escherichia coli [18] = assay: Antibacterial activity against Escherichia coli […] infected in urinary tract infection C3H/HeN mouse model assessed as reduction in bacterial count in kidney of mouse at 50 mg/kg, iv administered as single dose 1 hr before infection and measured after 3 hrs post infection
[19] = molecular target: Type 1 fimbrin D-mannose specific adhesin (Escherichia coli K-12, UniProt P08191); assay: Competitive inhibition of His-tagged FimH carbohydrate recognizing domain expressed in Escherichia coli HM125 using ABTS-substrate after 3 hrs by […] assay
Outline: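 FimH-CRD-Th-6His from E. coli HM125 coated at 10 μg/mL overnight at 4 °C and blocked with 3% BSA. 4-fold compound dilutions in HEPES buffer pH 7.4 (5% DMSO) plus streptavidin-peroxidase TM-PAA polymer, 3 h at 25 °C. ABTS developed 4 min and read at 415 nm. Duplicates; heptyl mannoside reference on each plate.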

[20] = molecular target: Type 1 fimbrin D-mannose specific adhesin (Escherichia coli K-12) (UniProt P08191); assay: Ratio IC50 for compound to IC50 for n-heptyl R-D-mannopyranoside for His-tagged FimH expressed in Escherichia coli HM125
Outline: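 FimH-CRD-Th-6His (10 μg/mL) coated overnight at 4 °C in 20 mM HEPES, 150 mM NaCl, 1 mM CaCl2, pH 7.4, then blocked with 3% BSA. 4-fold compound dilutions in 5% DMSO competed with streptavidin-peroxidase TM-PAA polymer for 3 h at 25 °C. ABTS read at 415 nm, duplicates. IC50 divided by the IC50 of the heptyl mannoside reference run on the same plate.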

[21] = Plasma protein binding in human by miniatured equilibrium dialysis method; assay type: ADME, cell-free; conditions: read-out: PPB (converted)
Outline: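 Human plasma adjusted to pH 7.5 with analyte at 10 μM, dialysed against 0.1 M phosphate pH 7.5 (MWCO 12-14 K) for 5 h at 37 °C in triplicate. Compartments MeCN-precipitated and measured by LC-MS; fb = 1 − cbuffer/cplasma.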

[22] = Plasma protein binding […] by LC-MS analysis; assay type: ADME, cell-free; conditions: read-out: PPB (converted)
Escherichia coli [23] = assay: Antibacterial activity against Escherichia coli […] infected in urinary tract infection C3H/HeN mouse model assessed as log reduction in bacterial CFU in urine of mouse at 50 mg/kg, iv administered as single dose 1 hr before infection and measured after 3 hrs post infection; assay type: functional
Outline: (§4)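 Female C3H/HeN mice dosed iv into the tail vein in 100 μL PBS, then infected transurethrally under isoflurane with 50 μL UPEC UTI89 (~10^9–10^10 CFU/mL; LB 24 h static 37 °C, PBS-washed). Six mice per group, killed 3 h post-inoculation. Urine, bladder and kidneys plated on EMB agar. Log CFU reduction taken against the 3 h untreated control baseline; Mann-Whitney test.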

Escherichia coli [24] = assay: Antibacterial activity against Escherichia coli […] infected in urinary tract infection C3H/HeN mouse model assessed as log reduction in bacterial CFU in bladder of mouse at 50 mg/kg, iv administered as single dose 1 hr before infection and measured after 3 hrs post infection; assay type: functional; outline: as §4

Mannose-binding protein C (Homo sapiens), sequence (P11226 whole entry): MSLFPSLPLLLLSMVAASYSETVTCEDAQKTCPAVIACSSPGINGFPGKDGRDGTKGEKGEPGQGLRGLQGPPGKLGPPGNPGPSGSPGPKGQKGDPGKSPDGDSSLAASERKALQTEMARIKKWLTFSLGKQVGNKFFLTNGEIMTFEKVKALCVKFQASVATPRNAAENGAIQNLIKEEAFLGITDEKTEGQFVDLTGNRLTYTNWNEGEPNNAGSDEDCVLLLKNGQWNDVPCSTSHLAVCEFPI
Type 1 fimbrin D-mannose specific adhesin (Escherichia coli K-12), sequence (P08191 whole entry): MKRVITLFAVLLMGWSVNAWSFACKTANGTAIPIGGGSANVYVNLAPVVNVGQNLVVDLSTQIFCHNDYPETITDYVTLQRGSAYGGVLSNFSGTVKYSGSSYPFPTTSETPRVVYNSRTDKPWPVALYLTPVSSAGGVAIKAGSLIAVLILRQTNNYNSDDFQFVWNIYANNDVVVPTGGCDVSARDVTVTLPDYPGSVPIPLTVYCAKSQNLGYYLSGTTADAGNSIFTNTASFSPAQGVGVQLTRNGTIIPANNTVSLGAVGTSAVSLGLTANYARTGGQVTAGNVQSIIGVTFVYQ
Type 1 fimbrin D-mannose specific adhesin, sequence (P08191 whole entry, the tested form may be a part): as the sequence (P08191 whole entry) above

O=C([O-])c1ccc(-c2ccc(O[C@H]3O[C@H](CO)[C@@H](O)[C@H](O)[C@@H]3O)c(Cl)c2)cc1.[Na+]
Activity [1]: inactive | Activity [2]: inactive | pKa [3]: 3.98 | logD [4]: -0.77 | permeability [5]: impermeable | permeability [6]: 3.5% | solubility thermodynamic at 24 h [7]: > 3000 µg/mL | remaining at 2 h [8]: 80% | remaining at 2 h [9]: 80% | Cmax [10]: 39.4 µg/mL | Cmax [11]: 588 µg/mL | AUC(0-t) at 24 h [12]: 20800 ng·h/mL | AUC(0-t) at 24 h [13]: 210000 ng·h/mL | AUC(0-t) at 24 h [14]: 2700 ng·h/mL | FC (Escherichia coli [15]): 2 | FC (Escherichia coli [16]): 4 | Activity (Escherichia coli [17]): Active | Stability (Liver): Stable | Activity (Escherichia coli [18]): Active

O=C([O-])c1ccc(-c2ccc(O[C@H]3O[C@H](CO)[C@@H](O)[C@H](O)[C@@H]3O)cc2)cc1.[Na+]
IC50 [19]: 17.1 nM | Ratio IC50 [20]: 0.15 | Activity [1]: inactive | Activity [2]: inactive | pKa [3]: 3.88 | permeability [5]: impermeable | solubility thermodynamic at 24 h [7]: > 3000 µg/mL | fraction unbound [21]: 0.27 | Cmax [10]: 34.4 µg/mL | Cmax [11]: 510 µg/mL | AUC(0-t) at 24 h [12]: 19300 ng·h/mL | AUC(0-t) at 24 h [13]: 140000 ng·h/mL | fraction unbound [22]: 0.27 | FC (Escherichia coli [23]): >2 | FC (Escherichia coli [24]): 4.5 | Activity (Escherichia coli [17]): Active | Stability (Liver): Stable | Activity (Escherichia coli [18]): Active
